{"source": "paper PMC11684312", "about": "(Nature chemistry, 2024)", "key": {"C349A LIMK1-NanoLuc": {"biological_target": "C349A LIMK1-NanoLuc (Homo sapiens, UniProt P53667, C349A)", "sequence (P53667 whole entry C349A)": "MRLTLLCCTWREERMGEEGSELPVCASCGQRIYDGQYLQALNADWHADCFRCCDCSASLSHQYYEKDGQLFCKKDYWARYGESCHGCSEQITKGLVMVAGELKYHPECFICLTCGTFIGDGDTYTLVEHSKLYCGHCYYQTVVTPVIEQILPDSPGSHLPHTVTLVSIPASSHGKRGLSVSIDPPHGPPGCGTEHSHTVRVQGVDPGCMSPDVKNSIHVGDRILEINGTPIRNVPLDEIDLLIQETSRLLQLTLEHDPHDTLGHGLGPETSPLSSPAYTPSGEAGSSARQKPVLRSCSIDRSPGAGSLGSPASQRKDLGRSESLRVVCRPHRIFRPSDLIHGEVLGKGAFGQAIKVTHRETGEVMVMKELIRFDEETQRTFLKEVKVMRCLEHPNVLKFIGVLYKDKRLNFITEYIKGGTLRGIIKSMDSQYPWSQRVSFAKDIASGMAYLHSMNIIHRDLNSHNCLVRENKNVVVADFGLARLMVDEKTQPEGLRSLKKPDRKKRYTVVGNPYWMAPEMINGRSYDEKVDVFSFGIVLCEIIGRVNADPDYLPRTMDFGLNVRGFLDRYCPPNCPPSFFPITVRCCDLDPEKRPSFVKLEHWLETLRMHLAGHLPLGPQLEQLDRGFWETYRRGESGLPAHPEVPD", "experiment": "LIMK1 NanoBRET target engagement assay, C349A", "format": "cell-based", "details": "HEK293T cells, C349A-LIMK1 mutant, 3 h", "procedure,_shortened": "(§1)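 HEK293T cells in Opti-MEM without phenol red with 1% FBS (2x10^5 cells/mL) were transfected with WT or C349A LIMK1-NanoLuc plasmid (1 μg/mL) plus carrier DNA (9 μg/mL) for 20 h at 37 °C/5% CO2. K-10 tracer and test compound (diluted from 1000x DMSO stocks) were added for 3 h at 37 °C. Donor 450 nm and acceptor 610 nm were read after substrate/inhibitor (2 min, RT). Untransfected background was subtracted, mBU calculated, then normalized to DMSO. Triplicate wells.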"}, "WT LIMK1-NanoLuc": {"biological_target": "WT LIMK1-NanoLuc (Homo sapiens, UniProt P53667)", "sequence (P53667 whole entry)": "as the sequence (P53667 whole entry C349A) above, with A349C counted along it", "experiment": "LIMK1 NanoBRET target engagement assay, WT", "format": "cell-based", "details": "HEK293T cells, 0.5 μM K-10 tracer, 3 h", "procedure,_shortened": "as §1"}}, "data": [{"smiles": "COc1ccc(N(C(=O)Nc2c(C)cccc2C)c2cc(Nc3ccc(N4CCN(C)CC4)cc3)ncn2)c(OC)c1", "note": "[HG-9-91-01]", "values": [{"measurement": "BRET signal (NanoBRET K-10 tracer)", "setting": "C349A LIMK1-NanoLuc", "value": "decreased NanoBRET signals"}, {"measurement": "BRET signal (NanoBRET K-10 tracer)", "setting": "WT LIMK1-NanoLuc", "value": "decreased NanoBRET signals"}]}]}
